# Reference: ChEMBL document CHEMBL1122008, “Lipophilic 5'-(alkyl phosphate) esters of 1-beta-D-arabinofuranosylcytosine and its N4-acyl and 2,2'-anhydro-3'-O-acyl derivatives as potential prodrugs” (1982)
# Experiments:
# Type in all cases: functional
# [1] = tested on: Mus musculus; test: Antitumor activity against L1210/ara-C leukemia in mice (Average 7-day weight change) at the dose of 117 mg/kg
# Summary of the method: (§1)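 Male B6D2F1J mice (5–9 per group) were given 10^5 L1210/ara-C cells i.p. on day 0, with treatment from day 1 on qd×5 or q4d(2,6). Vehicles were sterile water, pH 7.4 0.05 M phosphate buffer, or a Tween 80/CMC/benzyl alcohol saline suspension. Weights were taken on days 1 and 7; change is expressed in g/mouse and as a percentage.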
# [2] = tested on: Mus musculus; test: Antitumor activity against L1210/ara-C leukemia in mice (Average 7-day weight change (%)) at the dose of 117 mg/kg; summary of the method: as §1
# [3] = tested on: Mus musculus; test: Antitumor activity against L1210 leukemia in mice (Average weight per mouse on day 1.) at the dose of 234 mg/kg
# Summary of the method: (§2)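 Male B6D2F1J mice (5–9 per group) received 10^5 L1210 cells i.p. on day 0 and drug from day 1, given qd×5 or q4d(2,6). Vehicles were sterile water, 0.05 M potassium phosphate pH 7.4, or 0.4% Tween 80/0.5% CMC/0.9% benzyl alcohol/0.9% saline. Read-out is average body weight per mouse (g) on day 1.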
# [4] = tested on: Mus musculus; test: Antitumor activity against L1210 leukemia in mice (Average 7-day weight change (%)) at the dose of 234 mg/kg
# Summary of the method: (§3)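 Male B6D2F1J mice, groups of five to nine, inoculated ip with 10^5 L1210 cells on day 0. Drug treatment started day 1 on qd×5 or q4d(2,6) schedule. Vehicles: ara-C in sterile water; the n-butyl phosphate ester in 0.05 M pH 7.4 potassium phosphate buffer; others as suspensions in 0.4% Tween 80/0.5% low-density CMC/0.9% benzyl alcohol/0.9% saline. Mice weighed days 1 and 7; 7-day weight change given as g/mouse and %.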
# [5] = tested on: Mus musculus; test: Antitumor activity against L1210/ara-C leukemia in mice (Percent increase in life span.) at the dose of 117 mg/kg
# Summary of the method: (§4)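 Same protocol as the L1210 assay, but with 10^5 kinase-deficient L1210/ara-C cells inoculated ip into male B6D2F1J mice (groups of 5–9) on day 0. Treatment begins day 1, qd×5 or q4d(2,6). %ILS = (T/C − 1)×100 using median survival times of treated and control groups. Body weight recorded days 1 and 7.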
# [6] = tested on: Mus musculus; test: Antitumor activity against L1210 leukemia in mice (Average weight per mouse on day 1.) at the dose of 468 mg/kg; summary of the method: as §2
# [7] = tested on: Mus musculus; test: Antitumor activity against L1210 leukemia in mice (Average 7-day weight change (%)) at the dose of 117 mg/kg; summary of the method: as §3
# [8] = tested on: Mus musculus; test: Antitumor activity against L1210 leukemia in mice (Percent increase in life span.) at the dose of 234 mg/kg (mice surviving 20 or more days)
# Summary of the method: (§5)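 Male B6D2F1J mice, groups of 5–9, inoculated ip with 10^5 L1210 cells on day 0. Dosing starts day 1 on a qd×5 or q4d(2,6) schedule. Vehicles are sterile water, pH 7.4 0.05 M potassium phosphate buffer, or 0.4% Tween 80/0.5% CMC/0.9% benzyl alcohol/0.9% saline. %ILS = (T/C − 1)×100 from median survival. Weights taken days 1 and 7.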
# [9] = tested on: Mus musculus; test: Antitumor activity against L1210 leukemia in mice (Average weight per mouse on day 1.) at the dose of 117 mg/kg; summary of the method: as §2
# [10] = tested on: Mus musculus; test: Antitumor activity against L1210/ara-C leukemia in mice (Percent increase in life span.) at the dose of 468 mg/kg; summary of the method: as §4
# [11] = tested on: Mus musculus; test: Antitumor activity against L1210 leukemia in mice (Percent increase in life span.) at the dose of 468 mg/kg (mice surviving 20 or more days); summary of the method: as §5
# [12] = tested on: Mus musculus; test: Antitumor activity against L1210 leukemia in mice (Average 7-day weight change) at the dose of 468 mg/kg; summary of the method: as §3
# [13] = tested on: Mus musculus; test: Antitumor activity against L1210/ara-C leukemia in mice (Average weight per mouse on day 1.) at the dose of 468 mg/kg
# Summary of the method: (§6)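 Male B6D2F1J mice, groups of 5–9, inoculated ip with 10^5 L1210/ara-C cells on day 0. Dosing began day 1 on a qd×5 or q4d(2,6) schedule. Ara-C was given in sterile water, the n-butyl phosphate ester in 0.05 M pH 7.4 potassium phosphate buffer, and others as suspensions in 0.4% Tween 80/0.5% CMC/0.9% benzyl alcohol/0.9% saline. Mice were weighed on days 1 and 7; 7-day change given in g and %.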
# [14] = tested on: Mus musculus; test: Antitumor activity against L1210 leukemia in mice (Average 7-day weight change (%)) at the dose of 468 mg/kg; summary of the method: as §3
# [15] = tested on: Mus musculus; test: Antitumor activity against L1210/ara-C leukemia in mice (Average 7-day weight change) at the dose of 234 mg/kg; summary of the method: as §1
# [16] = tested on: Mus musculus; test: Antitumor activity against L1210/ara-C leukemia in mice (Average weight per mouse on day 1.) at the dose of 234 mg/kg; summary of the method: as §6
# [17] = tested on: Mus musculus; test: Antitumor activity against L1210/ara-C leukemia in mice (Average weight per mouse on day 1.) at the dose of 117 mg/kg; summary of the method: as §6
# [18] = tested on: Mus musculus; test: Antitumor activity against L1210/ara-C leukemia in mice (Average 7-day weight change (%)) at the dose of 468 mg/kg; summary of the method: as §1
# [19] = tested on: Mus musculus; test: Antitumor activity against L1210/ara-C leukemia in mice (Percent increase in life span.) at the dose of 234 mg/kg; summary of the method: as §4
# [20] = tested on: Mus musculus; test: Antitumor activity against L1210 leukemia in mice (Percent increase in life span.) at the dose of 117 mg/kg; summary of the method: as §5
# [21] = tested on: Mus musculus; test: Antitumor activity against L1210 leukemia in mice (Average 7-day weight change) at the dose of 117 mg/kg; summary of the method: as §3
# [22] = tested on: Mus musculus; test: Antitumor activity against L1210/ara-C leukemia in mice (Average 7-day weight change (%)) at the dose of 234 mg/kg; summary of the method: as §1
# [23] = tested on: Mus musculus; test: Antitumor activity against L1210 leukemia in mice (Average 7-day weight change) at the dose of 234 mg/kg; summary of the method: as §3
# [24] = tested on: Mus musculus; test: Antitumor activity against L1210/ara-C leukemia in mice (Average 7-day weight change) at the dose of 468 mg/kg; summary of the method: as §1
# [25] = tested on: Mus musculus; test: Antitumor activity against L1210 leukemia in mice (Average 7-day weight change) at the dose of 180 mg/kg; summary of the method: as §3
# [26] = tested on: Mus musculus; test: Antitumor activity against L1210 leukemia in mice (Average weight per mouse on day 1.) at the dose of 240 mg/kg; summary of the method: as §2
# [27] = tested on: Mus musculus; test: Antitumor activity against L1210 leukemia in mice (Percent increase in life span.) at the dose of 180 mg/kg (mice surviving 20 or more days); summary of the method: as §5
# [28] = tested on: Mus musculus; test: Antitumor activity against L1210 leukemia in mice (Average weight per mouse on day 1.) at the dose of 180 mg/kg; summary of the method: as §2
# [29] = tested on: Mus musculus; test: Antitumor activity against L1210 leukemia in mice (Average 7-day weight change (%)) at the dose of 240 mg/kg; summary of the method: as §3
# [30] = tested on: Mus musculus; test: Antitumor activity against L1210 leukemia in mice (Average 7-day weight change (%)) at the dose of 180 mg/kg; summary of the method: as §3
# [31] = tested on: Mus musculus; test: Antitumor activity against L1210 leukemia in mice (Percent increase in life span.) at the dose of 240 mg/kg (mice surviving 20 or more days); summary of the method: as §5
# [32] = tested on: Mus musculus; test: Antitumor activity against L1210 leukemia in mice (Average 7-day weight change) at the dose of 240 mg/kg; summary of the method: as §3
smiles,measurement,setting,value
CCCCCCCCCCCCCCCC(=O)O[C@H]1[C@@H]2Oc3nc(=N)ccn3[C@@H]2O[C@@H]1COP(=O)(O)OCC,Weight change,[1],2 g mouse-1
same,Weight change,[2],9%
same,Average weight,[3],24.2 g mouse-1
same,Weight change,[4],-11%
same,ILS at 117 mg/kg,[5],0%
same,Average weight,[6],23.6 g mouse-1
same,Weight change,[7],-7%
same,ILS at 234 mg/kg,[8],138%
same,Average weight,[9],24.4 g mouse-1
same,ILS at 468 mg/kg,[10],-13%
same,ILS at 468 mg/kg,[11],100%
same,Weight change,[12],-3.8 g mouse-1
same,Average weight,[13],22 g mouse-1
same,Weight change,[14],-16%
same,Weight change,[15],0.2 g mouse-1
same,Average weight,[16],21.4 g mouse-1
same,Average weight,[17],22.4 g mouse-1
same,Weight change,[18],-20%
same,ILS at 234 mg/kg,[19],0%
same,ILS at 117 mg/kg,[20],75%
same,Weight change,[21],-1.6 g mouse-1
same,Weight change,[22],1%
same,Weight change,[23],-2.6 g mouse-1
same,Weight change,[24],-2.4 g mouse-1
CCCCCCCCCCCCCC(=O)O[C@H]1[C@@H]2Oc3nc(=N)ccn3[C@@H]2O[C@@H]1COP(=O)(O)OCCCC,Weight change,[25],-2.6 g mouse-1
same,Average weight,[26],23.4 g mouse-1
same,ILS at 180 mg/kg,[27],100%
same,Average weight,[28],23.2 g mouse-1
same,Weight change,[29],-17%
same,Weight change,[30],-11%
same,ILS at 240 mg/kg,[31],112%
same,Weight change,[32],-4 g mouse-1
